Laboratory results as given in ChEMBL document CHEMBL4387708, “Enhancement of Benzothiazoles as Pteridine Reductase-1 Inhibitors for the Treatment of Trypanosomatidic Infections” (J Med Chem, 2019).

Biological target: Cytochrome P450 2C9 (Homo sapiens, UniProt P11712)
Experiment: Inhibition of human CYP2C9 expressed in baculovirus infected insect cells using beetle D-luciferin as substrate preincubated for 30 mins followed by NADPH addition and measured after 30 mins by CYP450-Glo assay
Conditions: not given

Cytochrome P450 2C9, sequence (P11712 whole entry): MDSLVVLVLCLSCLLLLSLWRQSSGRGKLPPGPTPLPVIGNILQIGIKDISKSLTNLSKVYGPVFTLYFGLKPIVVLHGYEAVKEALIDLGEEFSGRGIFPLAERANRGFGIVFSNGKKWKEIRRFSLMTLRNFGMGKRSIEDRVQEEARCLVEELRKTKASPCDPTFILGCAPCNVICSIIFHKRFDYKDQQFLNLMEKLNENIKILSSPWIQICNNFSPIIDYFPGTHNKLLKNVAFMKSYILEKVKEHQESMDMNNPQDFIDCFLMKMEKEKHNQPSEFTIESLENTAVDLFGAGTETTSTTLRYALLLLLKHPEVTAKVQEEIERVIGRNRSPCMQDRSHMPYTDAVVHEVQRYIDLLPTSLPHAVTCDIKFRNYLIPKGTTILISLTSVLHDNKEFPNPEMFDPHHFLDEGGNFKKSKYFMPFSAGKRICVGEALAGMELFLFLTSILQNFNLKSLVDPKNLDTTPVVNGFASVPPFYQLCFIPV

SMILES	IC50 [µM]
CS(=O)(=O)c1ccc2nc(N)sc2c1	> 25
Nc1nc2ccc(C(=O)NCc3ccccc3N)cc2s1	> 25
Nc1nc2ccc(C(=O)NCc3ccc(Cl)c(Cl)c3)cc2s1	> 25
Nc1nc2c(C(=O)NCc3ccccc3)cc(O)c(O)c2s1	> 25

Test system: Trypanosoma cruzi
Experiment: Growth inhibition of trypomastigote form of Trypanosoma cruzi Y infected in human U2OS cells at 50 uM measured after 72 hrs by DRAQ5 DNA dye based confocal microscopic analysis relative to control
Format: organism-based
Conditions: Trypanosoma cruzi, Y, U2OS, read-out: GI

SMILES	inhibition at 50 µM [%]
CS(=O)(=O)c1ccc2nc(N)sc2c1	17.4
Nc1nc2ccc(C(=O)NCc3ccccc3N)cc2s1	6.1
Nc1nc2c(C(=O)NCc3ccccc3)cc(O)c(O)c2s1	5.85

Same assay, conditions: trypanosoma cruzi, 50 µM

SMILES	growth inhibition (GI)
Nc1nc2ccc(C(=O)NCc3ccc(Cl)c(Cl)c3)cc2s1	Non-Toxic

Test system: not listed separately
Experiment: Cytotoxicity against human U2OS cells assessed as reduction in cell number
Format: cell-based
Conditions: not given

SMILES	GI50 [µM]
CS(=O)(=O)c1ccc2nc(N)sc2c1	> 25
Nc1nc2ccc(C(=O)NCc3ccccc3N)cc2s1	> 25
Nc1nc2ccc(C(=O)NCc3ccc(Cl)c(Cl)c3)cc2s1	> 25
Nc1nc2c(C(=O)NCc3ccccc3)cc(O)c(O)c2s1	> 25

Test system: not listed separately
Experiment: Cytotoxicity against human A549 cells after 48 hrs by Celltiter-glo assay
Format: cell-based
Conditions: not given

SMILES	GI50 at 48 h [µM]
CS(=O)(=O)c1ccc2nc(N)sc2c1	> 25
Nc1nc2ccc(C(=O)NCc3ccccc3N)cc2s1	> 25
Nc1nc2ccc(C(=O)NCc3ccc(Cl)c(Cl)c3)cc2s1	> 25
Nc1nc2c(C(=O)NCc3ccccc3)cc(O)c(O)c2s1	10 to 25

Test system: Trypanosoma brucei
Experiment: Growth inhibition of Trypanosoma brucei bloodstream forms at 10 uM measured after 72 hrs by resazurin-based fluorescence assay relative to control
Format: organism-based
Conditions: Trypanosoma brucei, read-out: GI

SMILES	inhibition at 10 µM [%]
CS(=O)(=O)c1ccc2nc(N)sc2c1	17
Nc1nc2ccc(C(=O)NCc3ccccc3N)cc2s1	8
Nc1nc2ccc(C(=O)NCc3ccc(Cl)c(Cl)c3)cc2s1	5
Nc1nc2c(C(=O)NCc3ccccc3)cc(O)c(O)c2s1	15

Test system: not listed separately
Experiment: Selectivity ratio of IC50 for Leishmania major pteridine reductase 1 to IC50 for N-terminal His-tagged Trypanosoma brucei pteridine reductase 1
Conditions: not given

SMILES	Ratio IC50
CS(=O)(=O)c1ccc2nc(N)sc2c1	2 to 100
Nc1nc2ccc(C(=O)NCc3ccccc3N)cc2s1	2 to 100
Nc1nc2ccc(C(=O)NCc3ccc(Cl)c(Cl)c3)cc2s1	2 to 100
Nc1nc2c(C(=O)NCc3ccccc3)cc(O)c(O)c2s1	2 to 100

Test system: Leishmania infantum
Experiment: Growth inhibition of luciferase expressing Leishmania infantum axenic amastigotes infected in human THP1 cells at 10 uM measured after 72 hrs by steady-glo luminescence assay relative to control
Format: organism-based
Conditions: Leishmania infantum, THP-1, 72 h; read-out: GI

SMILES	inhibition at 10 µM [%]
Nc1nc2ccc(C(=O)NCc3ccc(Cl)c(Cl)c3)cc2s1	5

Same assay, conditions: leishmania infantum, 72 h, 10 µM

SMILES	growth inhibition (GI)
CS(=O)(=O)c1ccc2nc(N)sc2c1	Non-Toxic
Nc1nc2ccc(C(=O)NCc3ccccc3N)cc2s1	Non-Toxic
Nc1nc2c(C(=O)NCc3ccccc3)cc(O)c(O)c2s1	Non-Toxic

Biological target: Voltage-gated inwardly rectifying potassium channel KCNH2 (Homo sapiens, UniProt Q12809)
Experiment: Displacement of Tracer Red from human ERG by fluorescence polarization assay
Conditions: not given

Voltage-gated inwardly rectifying potassium channel KCNH2, sequence (Q12809 whole entry): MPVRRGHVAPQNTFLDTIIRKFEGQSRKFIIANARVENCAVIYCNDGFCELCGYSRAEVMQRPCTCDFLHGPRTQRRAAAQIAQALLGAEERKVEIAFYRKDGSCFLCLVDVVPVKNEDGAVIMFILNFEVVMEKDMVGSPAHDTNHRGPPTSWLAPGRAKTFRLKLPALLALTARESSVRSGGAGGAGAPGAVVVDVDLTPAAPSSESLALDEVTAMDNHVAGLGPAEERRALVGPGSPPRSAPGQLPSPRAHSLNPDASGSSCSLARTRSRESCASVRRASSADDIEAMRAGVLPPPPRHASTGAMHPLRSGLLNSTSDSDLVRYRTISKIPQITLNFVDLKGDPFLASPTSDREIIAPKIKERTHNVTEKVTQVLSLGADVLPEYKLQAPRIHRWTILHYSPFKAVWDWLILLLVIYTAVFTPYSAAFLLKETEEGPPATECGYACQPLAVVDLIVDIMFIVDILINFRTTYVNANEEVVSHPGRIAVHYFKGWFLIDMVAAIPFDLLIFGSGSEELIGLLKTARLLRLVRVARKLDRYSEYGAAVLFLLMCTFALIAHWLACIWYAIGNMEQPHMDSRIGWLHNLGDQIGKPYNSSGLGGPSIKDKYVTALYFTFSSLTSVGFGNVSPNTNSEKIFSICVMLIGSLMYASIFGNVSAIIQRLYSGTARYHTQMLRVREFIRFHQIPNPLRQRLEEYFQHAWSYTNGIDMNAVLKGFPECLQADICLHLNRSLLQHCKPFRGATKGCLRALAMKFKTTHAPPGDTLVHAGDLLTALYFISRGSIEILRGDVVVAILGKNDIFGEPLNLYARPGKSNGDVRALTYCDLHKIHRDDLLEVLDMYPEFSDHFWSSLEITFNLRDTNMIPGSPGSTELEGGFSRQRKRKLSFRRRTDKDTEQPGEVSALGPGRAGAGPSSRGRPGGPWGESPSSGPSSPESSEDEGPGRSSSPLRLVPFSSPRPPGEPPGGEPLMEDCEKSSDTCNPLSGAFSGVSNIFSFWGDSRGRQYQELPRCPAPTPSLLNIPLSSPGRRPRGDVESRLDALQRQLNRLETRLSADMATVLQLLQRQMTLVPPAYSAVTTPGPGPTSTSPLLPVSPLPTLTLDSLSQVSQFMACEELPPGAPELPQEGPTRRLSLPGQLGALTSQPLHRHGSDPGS

SMILES	IC50 [µM]
CS(=O)(=O)c1ccc2nc(N)sc2c1	> 25
Nc1nc2ccc(C(=O)NCc3ccccc3N)cc2s1	> 25
Nc1nc2ccc(C(=O)NCc3ccc(Cl)c(Cl)c3)cc2s1	> 25
Nc1nc2c(C(=O)NCc3ccccc3)cc(O)c(O)c2s1	> 25

Biological target: Cytochrome P450 2C19 (Homo sapiens, UniProt P33261)
Experiment: Inhibition of human CYP2C19 expressed in baculovirus infected insect cells using beetle D-luciferin as substrate preincubated for 30 mins followed by NADPH addition and measured after 30 mins by CYP450-Glo assay
Conditions: not given

Cytochrome P450 2C19, sequence (P33261 whole entry): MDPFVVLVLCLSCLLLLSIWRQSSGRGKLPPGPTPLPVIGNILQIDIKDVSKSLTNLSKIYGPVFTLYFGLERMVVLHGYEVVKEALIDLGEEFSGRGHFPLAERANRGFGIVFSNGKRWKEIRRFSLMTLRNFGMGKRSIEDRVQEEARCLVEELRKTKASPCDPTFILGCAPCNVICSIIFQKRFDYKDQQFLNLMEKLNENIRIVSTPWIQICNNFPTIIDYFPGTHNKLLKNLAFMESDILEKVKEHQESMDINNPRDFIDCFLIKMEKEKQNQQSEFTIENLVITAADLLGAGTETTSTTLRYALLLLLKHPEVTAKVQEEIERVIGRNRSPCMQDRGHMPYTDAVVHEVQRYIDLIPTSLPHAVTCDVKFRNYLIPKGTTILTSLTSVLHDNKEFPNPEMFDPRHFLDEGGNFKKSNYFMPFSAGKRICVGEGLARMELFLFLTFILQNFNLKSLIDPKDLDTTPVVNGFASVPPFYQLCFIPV

SMILES	IC50 [µM]
CS(=O)(=O)c1ccc2nc(N)sc2c1	> 25
Nc1nc2ccc(C(=O)NCc3ccccc3N)cc2s1	> 25
Nc1nc2ccc(C(=O)NCc3ccc(Cl)c(Cl)c3)cc2s1	< 10
Nc1nc2c(C(=O)NCc3ccccc3)cc(O)c(O)c2s1	> 25

Test system: not listed separately
Experiment: Cytotoxicity against human THP1 cells after 72 hrs by MTT assay
Format: cell-based, THP-1
Conditions: read-out: NOAEL

SMILES	MNTC at 72 h [µM]
CS(=O)(=O)c1ccc2nc(N)sc2c1	> 25
Nc1nc2ccc(C(=O)NCc3ccccc3N)cc2s1	> 25
Nc1nc2ccc(C(=O)NCc3ccc(Cl)c(Cl)c3)cc2s1	> 25
Nc1nc2c(C(=O)NCc3ccccc3)cc(O)c(O)c2s1	> 25

Biological target: T1, Pteridine reductase 1 (Leishmania major) (UniProt Q01782)
T1 sequence (whole entry): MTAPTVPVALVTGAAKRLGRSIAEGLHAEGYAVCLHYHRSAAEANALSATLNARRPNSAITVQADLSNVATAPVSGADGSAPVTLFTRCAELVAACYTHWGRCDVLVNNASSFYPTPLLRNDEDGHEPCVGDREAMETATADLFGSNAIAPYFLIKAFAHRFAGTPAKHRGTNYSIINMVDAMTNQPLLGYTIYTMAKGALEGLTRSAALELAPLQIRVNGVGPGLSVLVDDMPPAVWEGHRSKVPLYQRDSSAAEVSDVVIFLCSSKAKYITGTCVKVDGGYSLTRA
Experiment: Inhibition of Leishmania major pteridine reductase 1 at 50 uM using di-hydrobiopterine as substrate in presence of NADPH relative to control
Conditions: not given
Method in brief: (§1)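 Photometric PTR1 assay with NADPH and dihydrobiopterin substrate. H₄B formation is coupled non-enzymatically to cytochrome c reduction, read as signal increase at 550 nm.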

SMILES	inhibition [%]
CS(=O)(=O)c1ccc2nc(N)sc2c1	> 60
Nc1nc2ccc(C(=O)NCc3ccccc3N)cc2s1	> 60
Nc1nc2ccc(C(=O)NCc3ccc(Cl)c(Cl)c3)cc2s1	> 60
Nc1nc2c(C(=O)NCc3ccccc3)cc(O)c(O)c2s1	> 60

Test system: Trypanosoma brucei
Experiment: Inhibition of N-terminal His-tagged Trypanosoma brucei pteridine reductase 1 at 50 uM using di-hydrobiopterine as substrate measured at 1 min interval for 50 mins in presence of NADPH relative to control
Conditions: not given
Method in brief: as §1

SMILES	inhibition [%]
CS(=O)(=O)c1ccc2nc(N)sc2c1	> 60
Nc1nc2ccc(C(=O)NCc3ccccc3N)cc2s1	> 60
Nc1nc2ccc(C(=O)NCc3ccc(Cl)c(Cl)c3)cc2s1	> 60
Nc1nc2c(C(=O)NCc3ccccc3)cc(O)c(O)c2s1	> 60

Biological target: Cytochrome P450 3A4 (Homo sapiens, UniProt P08684)
Experiment: Inhibition of human CYP3A4 expressed in baculovirus infected insect cells using beetle D-luciferin as substrate preincubated for 30 mins followed by NADPH addition and measured after 30 mins by CYP450-Glo assay
Conditions: not given

Cytochrome P450 3A4, sequence (P08684 whole entry): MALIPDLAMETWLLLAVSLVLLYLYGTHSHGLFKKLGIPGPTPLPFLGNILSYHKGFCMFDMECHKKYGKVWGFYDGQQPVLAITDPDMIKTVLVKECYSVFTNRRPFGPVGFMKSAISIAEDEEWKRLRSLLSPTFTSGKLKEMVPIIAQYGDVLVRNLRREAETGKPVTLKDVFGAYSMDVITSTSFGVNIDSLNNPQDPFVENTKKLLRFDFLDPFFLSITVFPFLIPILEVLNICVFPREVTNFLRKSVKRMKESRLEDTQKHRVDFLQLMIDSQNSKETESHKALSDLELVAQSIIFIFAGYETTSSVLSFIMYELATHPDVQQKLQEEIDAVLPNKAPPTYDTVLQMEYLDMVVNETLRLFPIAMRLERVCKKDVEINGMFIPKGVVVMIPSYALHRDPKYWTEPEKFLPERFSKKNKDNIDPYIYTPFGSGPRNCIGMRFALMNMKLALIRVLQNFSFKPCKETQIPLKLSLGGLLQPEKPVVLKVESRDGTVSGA

SMILES	IC50 [µM]
CS(=O)(=O)c1ccc2nc(N)sc2c1	> 25
Nc1nc2ccc(C(=O)NCc3ccccc3N)cc2s1	10 to 25
Nc1nc2ccc(C(=O)NCc3ccc(Cl)c(Cl)c3)cc2s1	< 10
Nc1nc2c(C(=O)NCc3ccccc3)cc(O)c(O)c2s1	< 10

Test system: not listed separately
Experiment: Mitochondrial toxicity in human 786-O cells measured after 6 hrs by MitoTracker Red chloromethyl-X-rosamine based assay
Format: cell-based, 786-0
Conditions: not given

SMILES	IC50 at 6 h [µM]
CS(=O)(=O)c1ccc2nc(N)sc2c1	> 25
Nc1nc2ccc(C(=O)NCc3ccccc3N)cc2s1	> 25
Nc1nc2ccc(C(=O)NCc3ccc(Cl)c(Cl)c3)cc2s1	< 10
Nc1nc2c(C(=O)NCc3ccccc3)cc(O)c(O)c2s1	10 to 25

Biological target: T2, Pteridine reductase 1 (Leishmania major, UniProt Q01782)
T2 sequence (Q01782 whole entry): T1 sequence (whole entry)
Experiment: Inhibition of Leishmania major pteridine reductase 1 using di-hydrobiopterine as substrate in presence of NADPH
Conditions: read-out: IC50
Method in brief: as §1

SMILES	IC50 [µM]
CS(=O)(=O)c1ccc2nc(N)sc2c1	32.9
Nc1nc2ccc(C(=O)NCc3ccccc3N)cc2s1	64.7
Nc1nc2ccc(C(=O)NCc3ccc(Cl)c(Cl)c3)cc2s1	15.3
Nc1nc2c(C(=O)NCc3ccccc3)cc(O)c(O)c2s1	30.1

Biological target: not listed separately
Experiment: Inhibition of N-terminal His-tagged Trypanosoma brucei pteridine reductase 1 using di-hydrobiopterine as substrate measured at 1 min interval for 50 mins in presence of NADPH
Conditions: not given
Method in brief: as §1

SMILES	IC50 [µM]
CS(=O)(=O)c1ccc2nc(N)sc2c1	34.2
Nc1nc2ccc(C(=O)NCc3ccccc3N)cc2s1	13.9
Nc1nc2ccc(C(=O)NCc3ccc(Cl)c(Cl)c3)cc2s1	5.4
Nc1nc2c(C(=O)NCc3ccccc3)cc(O)c(O)c2s1	30.9

Biological target: Cytochrome P450 2D6 (Homo sapiens, UniProt P10635)
Experiment: Inhibition of human CYP2D6 expressed in baculovirus infected insect cells using beetle D-luciferin as substrate preincubated for 30 mins followed by NADPH addition and measured after 30 mins by CYP450-Glo assay
Conditions: not given

Cytochrome P450 2D6, sequence (P10635 whole entry): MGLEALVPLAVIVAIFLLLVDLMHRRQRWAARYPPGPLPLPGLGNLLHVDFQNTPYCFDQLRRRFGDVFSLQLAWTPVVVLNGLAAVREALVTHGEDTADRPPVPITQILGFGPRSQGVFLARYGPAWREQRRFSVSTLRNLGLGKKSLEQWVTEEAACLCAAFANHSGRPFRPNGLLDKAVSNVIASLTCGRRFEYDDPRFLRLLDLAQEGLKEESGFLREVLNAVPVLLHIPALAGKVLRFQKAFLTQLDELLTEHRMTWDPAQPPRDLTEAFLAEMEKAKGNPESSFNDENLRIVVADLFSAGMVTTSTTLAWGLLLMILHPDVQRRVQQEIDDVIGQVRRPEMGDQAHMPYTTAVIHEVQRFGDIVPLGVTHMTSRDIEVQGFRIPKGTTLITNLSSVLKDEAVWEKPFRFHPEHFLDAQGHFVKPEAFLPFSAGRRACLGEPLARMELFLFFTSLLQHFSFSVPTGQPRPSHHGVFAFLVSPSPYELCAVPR

SMILES	IC50 [µM]
CS(=O)(=O)c1ccc2nc(N)sc2c1	> 25
Nc1nc2ccc(C(=O)NCc3ccccc3N)cc2s1	10 to 25
Nc1nc2ccc(C(=O)NCc3ccc(Cl)c(Cl)c3)cc2s1	< 10
Nc1nc2c(C(=O)NCc3ccccc3)cc(O)c(O)c2s1	< 10

Biological target: T3, Cytochrome P450 1A2 (Homo sapiens, UniProt P05177)
T3 sequence (P05177 whole entry): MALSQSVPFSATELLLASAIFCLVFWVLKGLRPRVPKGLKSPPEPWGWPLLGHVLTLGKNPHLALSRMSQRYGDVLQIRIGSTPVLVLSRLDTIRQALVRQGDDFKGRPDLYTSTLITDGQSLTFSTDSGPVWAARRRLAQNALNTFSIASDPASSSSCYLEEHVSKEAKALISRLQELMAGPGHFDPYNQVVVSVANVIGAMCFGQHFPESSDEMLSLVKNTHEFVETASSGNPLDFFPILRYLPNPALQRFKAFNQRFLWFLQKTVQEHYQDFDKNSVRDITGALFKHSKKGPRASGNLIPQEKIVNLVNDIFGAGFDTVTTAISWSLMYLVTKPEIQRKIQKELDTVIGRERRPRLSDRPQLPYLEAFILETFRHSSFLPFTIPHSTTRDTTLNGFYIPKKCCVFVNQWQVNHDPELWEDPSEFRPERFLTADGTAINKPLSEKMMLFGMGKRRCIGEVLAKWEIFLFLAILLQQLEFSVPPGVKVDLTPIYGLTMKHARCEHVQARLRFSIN
Experiment: Inhibition of human CYP1A2 expressed in baculovirus infected insect cells using beetle D-luciferin as substrate preincubated for 30 mins followed by NADPH addition and measured after 30 mins by CYP450-Glo assay
Conditions: not given

SMILES	IC50 [µM]
CS(=O)(=O)c1ccc2nc(N)sc2c1	> 25
Nc1nc2ccc(C(=O)NCc3ccccc3N)cc2s1	> 25
Nc1nc2ccc(C(=O)NCc3ccc(Cl)c(Cl)c3)cc2s1	> 25
Nc1nc2c(C(=O)NCc3ccccc3)cc(O)c(O)c2s1	> 25
